Measurements published in ChEMBL document CHEMBL3769384, “Discovery of Tetrahydropyrazolopyridine as Sphingosine 1-Phosphate Receptor 3 (S1P3)-Sparing S1P1 Agonists Active at Low Oral Doses” (J Med Chem, 2016).
Calls of active or inactive are those of the source. No cut-off for these calls is given here.

Tests used:
[1] = biological target: Sphingosine 1-phosphate receptor 3 (Homo sapiens, UniProt Q99500); experiment: Agonist activity at human S1P3 receptor expressed in RBL cells by [35S]GTP-gammaS accumulation assay; type: cell-based
Chain of Sphingosine 1-phosphate receptor 3 (Q99500 whole entry): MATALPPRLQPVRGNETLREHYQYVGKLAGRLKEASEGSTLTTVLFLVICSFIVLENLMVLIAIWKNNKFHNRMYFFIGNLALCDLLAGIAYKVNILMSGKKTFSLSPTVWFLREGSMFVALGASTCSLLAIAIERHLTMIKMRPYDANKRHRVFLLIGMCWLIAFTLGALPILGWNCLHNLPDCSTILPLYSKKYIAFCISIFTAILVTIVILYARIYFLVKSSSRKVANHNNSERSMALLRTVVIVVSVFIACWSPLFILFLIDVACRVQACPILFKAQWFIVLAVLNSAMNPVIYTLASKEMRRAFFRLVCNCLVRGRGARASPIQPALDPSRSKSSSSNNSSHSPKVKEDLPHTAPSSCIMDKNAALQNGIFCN
Procedure, shortened: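 Sucrose-gradient-purified RBL S1P3 membranes (0.44 µg/well) precoupled 30 min on ice to WGA SPA beads with 2 µg/well saponin in HEPES/MgCl2/NaCl buffer pH 7.4. 5 µM GDP final and 0.3 nM [35S]GTPγS final added, then dispensed onto compound in DMSO. Read by scintillation proximity after 3 h at room temperature.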

[2] = Lipophilicity, log D of the compound at pH 7.4 by chromatography; type: physicochemical; settings: buffer
[3] = biological target: T1, Sphingosine 1-phosphate receptor 1 (Homo sapiens, UniProt P21453); experiment: Agonist activity at human S1P1 receptor expressed in RH7777 cells by [35S]GTP-gammaS accumulation assay; type: cell-based
T1 sequence (P21453 whole entry): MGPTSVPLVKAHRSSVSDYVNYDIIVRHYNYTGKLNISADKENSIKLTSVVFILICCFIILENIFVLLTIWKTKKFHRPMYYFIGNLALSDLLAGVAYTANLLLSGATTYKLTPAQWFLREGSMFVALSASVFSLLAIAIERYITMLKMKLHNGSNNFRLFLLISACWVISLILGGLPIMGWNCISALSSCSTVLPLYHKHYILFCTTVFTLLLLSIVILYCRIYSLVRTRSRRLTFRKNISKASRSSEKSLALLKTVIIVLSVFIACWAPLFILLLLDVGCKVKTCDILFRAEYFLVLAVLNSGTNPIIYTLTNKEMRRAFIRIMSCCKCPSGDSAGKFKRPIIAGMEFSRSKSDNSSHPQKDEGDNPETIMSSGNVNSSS
Procedure, shortened: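 RH7777 S1P1 membranes (1.5 µg/well) precoupled 30 min on ice to WGA SPA beads in 20 mM HEPES, 10 mM MgCl2, 100 mM NaCl, pH 7.4, with 10 µM GDP and 90 µg/mL saponin (final). 0.5 nM [35S]GTPγS final added to compound; plates read immediately by scintillation proximity.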

[4] = biological target: T1, Sphingosine 1-phosphate receptor 1; experiment: Agonist activity at human S1P1 receptor expressed in CHO-K1 EDG1 cells by beta-arrestin recruitment assay; type: cell-based
Procedure, shortened: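 CHO-K1 cells stably expressing beta-arrestin 2 and S1P1 fused to complementing beta-galactosidase fragments; grown to 80% confluency, harvested enzyme-free, resuspended in HEPES/BSA assay buffer pH 7.4. Cells at 1x10^4/well added to compound in DMSO, 90 min at 37°C/5% CO2, then 15 min at room temperature; chemiluminescent detection mix 60 min at room temperature, luminescence read.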

Rattus norvegicus [5] = experiment: Lymphopenia activity in Lewis rat at 1 mg/kg, po measured after 2 to 4 hrs; type: functional, organism-based
Rattus norvegicus [6] = experiment: Lymphopenia activity in Lewis rat at 1 mg/kg, po measured at 8 hrs; type: functional, organism-based
Rattus norvegicus [7] = experiment: Lymphopenia activity in Lewis rat at 1 mg/kg, po measured after 24 hrs; type: functional, organism-based
[8] = biological target: T2, Sphingosine 1-phosphate receptor 4 (Homo sapiens) (UniProt O95977); experiment: Agonist activity at human S1P4 receptor expressed in CHO-K1 cells by aequorin calcium accumulation assay; type: functional, cell-based
T2 sequence (whole entry): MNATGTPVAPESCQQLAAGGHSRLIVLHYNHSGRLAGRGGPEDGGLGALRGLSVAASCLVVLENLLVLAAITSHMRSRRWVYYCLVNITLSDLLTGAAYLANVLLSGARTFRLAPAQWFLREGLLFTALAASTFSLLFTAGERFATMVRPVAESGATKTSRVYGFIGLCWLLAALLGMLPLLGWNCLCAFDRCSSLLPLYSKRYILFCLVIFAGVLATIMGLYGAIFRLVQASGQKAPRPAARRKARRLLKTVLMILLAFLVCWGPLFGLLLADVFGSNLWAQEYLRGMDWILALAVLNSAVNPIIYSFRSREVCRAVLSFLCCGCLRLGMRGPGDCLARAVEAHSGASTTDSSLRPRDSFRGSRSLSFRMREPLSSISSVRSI
Procedure, shortened: (§1)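 CHO-K1 aequorin lines revived in DMEM F12 with 10% charcoal-stripped FBS, recovered 30 min at 37°C, then loaded 18-24 h at room temperature in the dark with 5 µM coelenterazine at 2.5x10^6 cells/mL. Cells were added at 1x10^5/well to compound, and flash luminescence was recorded immediately.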

[9] = biological target: Sphingosine 1-phosphate receptor 2 (Homo sapiens, UniProt O95136); experiment: Agonist activity at human S1P2 receptor expressed in Saccharomyces cerevisiae after 24 hrs by reporter gene assay
Chain of Sphingosine 1-phosphate receptor 2 (O95136 whole entry): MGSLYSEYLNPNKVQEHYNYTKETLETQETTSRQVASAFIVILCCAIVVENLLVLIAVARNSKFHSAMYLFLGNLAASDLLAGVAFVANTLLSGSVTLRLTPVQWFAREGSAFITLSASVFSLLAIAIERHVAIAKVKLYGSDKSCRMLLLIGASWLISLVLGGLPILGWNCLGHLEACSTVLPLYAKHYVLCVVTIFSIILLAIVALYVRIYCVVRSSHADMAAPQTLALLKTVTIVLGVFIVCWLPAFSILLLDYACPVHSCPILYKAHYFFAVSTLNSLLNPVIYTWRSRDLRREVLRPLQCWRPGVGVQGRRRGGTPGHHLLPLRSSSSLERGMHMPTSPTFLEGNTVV
Procedure, shortened: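 S. cerevisiae with integrated S1P2 under the GPD promoter, seeded at 0.02 OD600 in histidine-free minimal medium with 5 mM 3-aminotriazole and 100 µM fluorescein-di-(β-D-glucopyranoside). Agonist-driven growth was read as fluorescein fluorescence (ex 485/em 535 nm) after 24 h at 30°C.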

[10] = biological target: Sphingosine 1-phosphate receptor 5 (Homo sapiens, UniProt Q9H228); experiment: Agonist activity at human S1P5 receptor expressed in CHO-K1 cells by aequorin calcium accumulation assay; type: functional, cell-based; procedure, shortened: as §1
Chain of Sphingosine 1-phosphate receptor 5 (Q9H228 whole entry): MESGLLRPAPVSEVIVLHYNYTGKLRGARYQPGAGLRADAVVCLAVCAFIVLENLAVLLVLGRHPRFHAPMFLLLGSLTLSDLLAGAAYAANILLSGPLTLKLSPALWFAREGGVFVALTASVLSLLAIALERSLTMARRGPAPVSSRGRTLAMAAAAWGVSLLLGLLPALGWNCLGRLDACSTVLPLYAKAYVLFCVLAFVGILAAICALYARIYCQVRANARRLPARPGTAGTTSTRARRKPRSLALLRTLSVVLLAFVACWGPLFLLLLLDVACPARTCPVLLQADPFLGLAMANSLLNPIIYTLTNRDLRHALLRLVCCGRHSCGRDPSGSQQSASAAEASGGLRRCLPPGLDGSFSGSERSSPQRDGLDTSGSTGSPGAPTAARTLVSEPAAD

Rattus norvegicus [11] = experiment: Lymphopenia activity in Lewis rat at 0.3 mg/kg, po measured after 24 hrs; type: functional, organism-based
Procedure, shortened: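 Male Lewis rats (300-350 g) bled by venepuncture the day before dosing. Compound given orally at 0.1-3 mg/kg, or vehicle (1% methylcellulose, 4 mL/kg). Blood taken 0.25-54 h post-dose and lymphocytes counted on an automatic haematology analyser.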

[12] = biological target: T1, Sphingosine 1-phosphate receptor 1; experiment: Agonist activity at human S1P1 receptor by receptor internalisation assay

| EC50 [1] | chromatographic logD [2] | EC50 [3] | EC50 [4] | SMILES | other results |
| --- | --- | --- | --- | --- | --- |
| > 31600 nM | 4.87 | 398 nM | 794 nM | CC(C)Oc1ccc(-c2nnc(-n3ncc4c3CCNC4)s2)cc1Cl | – |
| > 31600 nM | 2.88 | – | 100 nM | Cc1c2c(nn1-c1nnc(-c3ccc(OC(C)C)c(C#N)c3)s1)CCN(CC(=O)O)C2 | – |
| > 31600 nM | 5.45 | 126 nM | – | Cc1[nH]ncc1-c1nnc(-c2ccc(OC(C)C)c(Cl)c2)s1 | – |
| > 31600 nM | 2.58 | 50.1 nM | 5.01 nM | CC(C)Oc1ccc(-c2nnc(-n3cc4c(n3)CCN(CCC(=O)O)C4)s2)cc1C#N | Activity (Rattus norvegicus [5]): Active; Activity (Rattus norvegicus [6]): Active |
| > 31600 nM | 6.93 | 1000 nM | – | CC(C)Oc1ccc(-c2nnc(-c3ccno3)s2)cc1Cl | – |
| > 31600 nM | 3.37 | 501 nM | 126 nM | CC(C)Oc1ccc(-c2nnc(-n3cc4c(n3)CCNC4)s2)cc1C#N | – |
| – | – | 3980 nM | – | CC(C)Oc1ccc(-c2nnc(N3CCC(N4CCCC(C(=O)O)C4)CC3)s2)cc1Cl (centres undefined) | – |
| > 31600 nM | 4.3 | 39.8 nM | 20 nM | Cc1nn(-c2nnc(-c3ccc(OC(C)C)c(Cl)c3)s2)c(C)c1CCC(=O)O | – |
| > 31600 nM | 5.59 | 10000 nM | – | CC(C)Oc1ccc(-c2nnc(-c3cnn(CCN4CCOCC4)c3)s2)cc1Cl | – |
| – | – | 100 nM | – | CC(C)Oc1ccc(-c2nnc(N3CCc4cc(CCC(=O)O)ccc43)s2)cc1Cl | – |
| – | – | 1260 nM | – | CC(C)Oc1ccc(-c2nnc(Nc3ccc(CC(=O)O)cc3)s2)cc1Cl | – |
| > 31600 nM | 3.73 | 100 nM | 63.1 nM | Cc1c2c(nn1-c1nnc(-c3ccc(OC(C)C)c(C#N)c3)s1)CCNC2 | – |
| > 31600 nM | 5.32 | 126 nM | 158 nM | Cc1c2c(nn1-c1nnc(-c3ccc(OC(C)C)c(Cl)c3)s1)CCNC2 | – |
| > 31600 nM | 4.23 | – | 158 nM | Cc1c2c(nn1-c1nnc(-c3ccc(OC(C)C)c(C#N)c3)s1)CNCC2 | – |
| – | – | – | – | CCCCCCCCc1ccc(CCC(N)(CO)CO)cc1 | Activity (Rattus norvegicus [5]): Active |
| > 39800 nM | 3.41 | 31.6 nM | 5.01 nM | Cc1c(-c2noc(-c3ccc(OC(C)C)c(C#N)c3)n2)ccc2c1CCN(CCC(=O)O)C2 | – |
| – | – | – | – | Cc1c2c(nn1-c1nnc(-c3ccc(OC(C)C)c(Cl)c3)s1)CCN(CCC(=O)O)C2 | Activity (Rattus norvegicus [5]): Active; Activity (Rattus norvegicus [7]): Active; Emax [8]: 7%; Emax [9]: 0%; Emax [10]: 63%; Activity (Rattus norvegicus [11]): Active; Emax [4]: 83%; Emax [12]: 109% |
| – | – | 6310 nM | – | CC(C)Oc1ccc(-c2nnc(N3CCNCC3)s2)cc1Cl | – |
| 20000 nM | 8.65 | 251 nM | – | CC(C)Oc1ccc(-c2nnc(-c3ccccc3)s2)cc1Cl | – |

| EC50 [1] | chromatographic logD [2] | EC50 [3] | EC50 [4] | SMILES | other results |
| --- | --- | --- | --- | --- | --- |
| – | – | > 31600 nM | – | CC(C)Oc1ccc(-c2nnc(NCCN)s2)cc1Cl | – |
| > 31600 nM | 2.76 | 15.8 nM | 3.16 nM | Cc1c2c(nn1-c1nnc(-c3ccc(OC(C)C)c(C#N)c3)s1)CCN(CCC(=O)O)C2 | Activity (Rattus norvegicus [5]): Active; Activity (Rattus norvegicus [6]): Active |
| > 31600 nM | 2.87 | – | 6.31 nM | CC(C)Oc1ccc(-c2nnc(-n3cc4c(n3)CCN(CCCC(=O)O)C4)s2)cc1C#N | – |
| > 31600 nM | 7.76 | 251 nM | – | Cc1nc(C)c(-c2nnc(-c3ccc(OC(C)C)c(Cl)c3)s2)s1 | – |
| – | – | 251 nM | – | CC(C)Oc1ccc(-c2nnc(N3CCOc4c(CCC(=O)O)cccc43)s2)cc1Cl | – |
| > 31600 nM | 3.16 | 2510 nM | – | Cc1c(-c2nnc(-c3ccc(OC(C)C)c(Cl)c3)s2)cnn1CCC(=O)O | – |
| 20000 nM | 3.54 | 126 nM | 50.1 nM | CC(C)Oc1ccc(-c2nnc(-n3ncc4c3CCN(CCC(=O)O)C4)s2)cc1Cl | Activity (Rattus norvegicus [5]): inactive |
| – | – | 1580 nM | – | CC(C)Oc1ccc(-c2nnc(NC3=CCNCC3)s2)cc1Cl | – |
| > 31600 nM | 6.18 | 501 nM | – | CC(C)Oc1ccc(-c2nnc(-n3cncn3)s2)cc1Cl | – |
| – | – | > 31600 nM | – | CC(C)Oc1ccc(-c2nnc(NCCNCCC(=O)O)s2)cc1Cl | – |
| > 31600 nM | 2.82 | 25100 nM | – | CC(C)Oc1ccc(-c2nnc(-c3cnn(CC(=O)O)c3)s2)cc1Cl | – |
| > 31600 nM | 3.62 | 1000 nM | 1580 nM | Cc1nn(-c2nnc(-c3ccc(OC(C)C)c(Cl)c3)s2)c(C)c1CC(=O)O | – |
| > 31600 nM | 3.26 | 12.6 nM | 3.98 nM | CC(C)Oc1ccc(-c2nnc(-n3cc4c(n3)CCN(CCC(=O)O)C4)s2)cc1Cl | Activity (Rattus norvegicus [5]): Active; Activity (Rattus norvegicus [7]): inactive |
| > 31600 nM | 5.7 | 63.1 nM | – | CC(C)Oc1ccc(-c2nnc(-c3cncn3C)s2)cc1Cl | – |
| > 31600 nM | 3.56 | 12.6 nM | 5.01 nM | CC(C)Oc1ccc(-c2nnc(-n3cc4c(n3)CCN(CCCC(=O)O)C4)s2)cc1Cl | – |
| > 31600 nM | 5 | 631 nM | – | CC(C)Oc1ccc(-c2nnc(-c3cn[nH]c3)s2)cc1Cl | – |
| > 31600 nM | 4.44 | 631 nM | 631 nM | CC(C)Oc1ccc(-c2nnc(-n3cc4c(n3)CCNC4)s2)cc1Cl | – |
| – | – | 2510 nM | – | CC(C)Oc1ccc(-c2nnc(NC3CCN(CC(=O)O)CC3)s2)cc1Cl | – |
| > 31600 nM | 7.04 | 251 nM | – | CC(C)Oc1ccc(-c2nnc(-c3ccnn3C)s2)cc1Cl | – |
